Most compounds without a hit are left out; they make up all but 1.8% or so of the library.
CHRM4 antagonist – CHRM4 antagonism in calcium assay | P08173 | CHO-hM4 cells, ACh EC80, Fluo-8 calcium fluorescence | inhibition, % at 3 µM | actives 0.73% (n = 360,000) | AID 624125;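 active = inhibition above its plate's cutoff, the mean inhibition of sample wells plus 3 SD, cut at about 27% in these data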
M4 ag – agonists of human muscarinic M4 receptor (CHRM4). P08173. CHO-K1 hM4/Gqi5, Fluo-8 calcium fluorescence; vehicle 0%, full acetylcholine response 100%. activation, % at 3 µM. actives 0.14% (n = 360,000);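 active = activation above the run mean over all test wells plus 3 SD, cut at about 32% in these data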;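 note: peak over basal fluorescence ratio per well then scaled between controls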
M5 ag – CHRM5 agonism in calcium assay; P08912; CHO-K1 hM5 cells, Fluo-8 calcium fluorescence; 0% DMSO wells, 100% maximal acetylcholine response; activation, % at 3 µM; actives 0.19% (n = 360,000);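 active = activation above the run's mean over test compounds plus 3 SD, cut at about 23% in these data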;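 note: signal is peak over basal fluorescence ratio across the kinetic read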
Target sequence (P08912 whole entry, looked up): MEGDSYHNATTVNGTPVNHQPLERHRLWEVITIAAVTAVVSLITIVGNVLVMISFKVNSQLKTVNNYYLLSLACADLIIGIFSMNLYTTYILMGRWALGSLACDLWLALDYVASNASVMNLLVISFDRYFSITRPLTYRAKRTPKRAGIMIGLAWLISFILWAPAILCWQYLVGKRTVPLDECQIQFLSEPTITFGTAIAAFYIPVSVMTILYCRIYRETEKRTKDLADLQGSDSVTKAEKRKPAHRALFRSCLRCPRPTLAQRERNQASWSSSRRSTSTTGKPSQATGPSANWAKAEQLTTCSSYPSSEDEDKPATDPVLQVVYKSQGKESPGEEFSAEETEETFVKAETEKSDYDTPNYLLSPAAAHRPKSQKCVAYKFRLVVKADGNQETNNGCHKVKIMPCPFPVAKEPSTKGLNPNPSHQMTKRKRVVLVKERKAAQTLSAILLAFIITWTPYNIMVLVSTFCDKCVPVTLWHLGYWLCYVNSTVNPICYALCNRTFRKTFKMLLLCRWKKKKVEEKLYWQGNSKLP
M5 PAM – potentiates acetylcholine response at human M5 receptor. P08912. CHO-K1 hM5, Fluo-8 calcium, ACh EC20 PAM; 0% = ACh EC20, 100% = ACh EC100. activation, % at 3 µM. actives 0.3% (n = 360,000). AID 624038;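 active = activation above the run cutoff, the mean activation of all test compounds plus 3 SD, cut at about 18% in these data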
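Assay system – human M5 receptor in CHO-K1 cells · Read-out – % activation, ACh-normalized · Technique – Fluo-8 calcium fluorescence · Dosing – single-point, 3 µM nominal · Incubation – Fluo-8 loading 80 min at 37 °C plus 30 min room temperature · Repeats – singlicate, one well per test compound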
CHRM4 PAM – potentiates acetylcholine response at human M4 receptor. CHO-K1 hM4/Gqi5, Fluo-8 calcium fluorescence, ACh EC20; 0% = ACh EC20, 100% = maximal ACh. activation, % at 3 µM. actives 0.4% (n = 360,000). AID 624126;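 active = activation above its plate's cutoff, the mean activation of sample wells plus 3 SD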
CHRM5 antagonist – blocks acetylcholine activation of human M5 receptor; CHO-hM5 cells, Fluo-8 calcium fluorescence, ACh EC80; inhibition, % at 3 µM; actives 0.59% (n = 360,000);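 active = inhibition above a per-plate cutoff, the mean of that plate's test compounds plus 3 SD, cut at about 27% in these data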
A number is an active result; n = inactive.

SMILES | CHRM4 antagonist | M4 ag | M5 ag | M5 PAM | CHRM4 PAM | CHRM5 antagonist
CCCCNC(=O)CSc1nc2ccc(Nc3nc(N4CCOCC4)nc(N4CCOCC4)n3)cc2s1 | n | n | n | n | n | n
CN(C)CCCN1c2ccccc2CCc2ccccc21 | 70 | n | n | n | n | 80
O=C(CCn1c(=S)[nH]c2cc3c(cc2c1=O)OCO3)NCc1ccccc1Cl | n | n | n | n | n | n
CN1C(=O)/C(=C/c2ccccc2OCc2ccc(F)cc2)N(C)C1=S | 97 | n | n | n | n | 77
CCC[N+]1(CC#CC(O)(c2ccccc2)C2CCCCC2)CCCCC1 (stereo unspecified) | 97 | n | n | n | n | 99
COc1ccc(-c2c[n+](CC(=O)N3c4ccccc4Sc4ccccc43)c3n2CCC3)cc1 | 53 | n | n | n | n | 41
CC(C)CN(CC(C)C)c1nc(N)c(C#N)c(CC#N)c1C#N | n | n | n | n | 28 | n
Cc1ccccc1NC(=O)NNC(=O)CCc1ccccc1 | n | n | n | n | n | n
CC(C)NC(=O)C1(C)CN(S(C)(=O)=O)CC(=O)N1C1CCN(Cc2ccccc2)CC1 (stereo unspecified) | n | n | n | n | n | n
COc1cccc(C(C(=O)NC2CCCC2)N(Cc2ccc(C)cc2)C(=O)c2ccco2)c1OC (stereo unspecified) | n | n | n | 28 | n | n
CCC(C)NC(=O)c1cc2c(=O)n3cccc(C)c3nc2s1 (stereo unspecified) | n | n | n | n | n | n
O=C(CCl)NC(=O)NC12CC3CC(CC(C3)C1)C2 | n | n | n | n | n | n
CC(C)NC(=O)NC(=O)COC(=O)C1CCCN1C(=O)c1cccs1 (stereo unspecified) | n | n | n | n | n | n
CCOc1ccc(N(CC(=O)NC2CC3CCC2C3)S(=O)(=O)c2ccc(C)cc2)cc1 (stereo unspecified) | n | n | n | n | 22 | n
O=C(Nc1ccccc1C(F)(F)F)C(O)(c1ccccc1)C1CCCCC1 (stereo unspecified) | n | n | n | n | n | n
CSc1cccc(NC(=O)CCCOc2cc(=O)n(C)c3ccccc23)c1 | n | n | n | n | n | n
CNc1c(NS(=O)(=O)c2ccc(C3CCCCC3)cc2)c(=O)oc2ccccc12 | n | n | n | n | n | n
COc1ccc2c(c1)C(=O)N1[C@H]3c4cc(C)ccc4OC[C@@H]3[C@H](c3ccccc3)[C@]1(C)C(=O)N2 | 34 | n | n | n | n | n
COc1ccc(-c2csc(N(CCCN(C)C)C(=O)c3cccs3)n2)cc1 | n | n | n | n | n | 38
Cc1cc(=O)[nH]c(SCC(=O)N2CCCCC2)n1 | n | n | n | n | n | n
COc1cc(/C=C/C(=O)OCC(=O)c2ccc(OC(F)F)cc2)ccc1O | n | n | 27 | n | n | n
CCOc1ccccc1NC(=O)NC1CC2CCCC(C1)N2Cc1nnnn1CCc1ccccc1 (stereo unspecified) | 42.3 | n | n | n | n | n
CN(C)CCCN(C(=O)c1cc(Cl)sc1Cl)c1nc2cc3c(cc2s1)OCO3 | 62 | n | n | n | n | 42
Cc1cccc2sc(N(CCCN(C)C)C(=O)c3ccc(Cl)s3)nc12 | n | n | n | n | n | n
CCN(CC)CCN1CNC(=S)NC1 | n | n | n | n | n | n
SMILES | CHRM4 antagonist | M4 ag | M5 ag | M5 PAM | CHRM4 PAM | CHRM5 antagonist
O=C(O)c1ccc(NC(=O)C2(c3ccccc3)CCCC2)cc1 | n | n | n | n | n | n
COc1cccc(C(C(=O)NC2CCCC2)N(C(=O)c2ccco2)c2ccc(NC(C)=O)cc2)c1OC (stereo unspecified) | n | n | n | n | 21 | n
CCOc1cccc(OCCCCN2CCCCC2)c1 | 57 | n | n | n | n | n
CCOc1ccccc1OCCCC(=O)Nc1ccc(Cl)c(S(=O)(=O)N2CCOCC2)c1 | n | n | n | n | n | n
CCOC(=O)Cc1csc(NC(=O)Nc2cccc(Cl)c2)n1 | n | n | n | n | n | 28.9
COc1cccc(CNC(=O)c2nnn(CC(=O)Nc3ccc4c(c3)OCO4)c2N)c1 | n | n | n | n | n | n
Cc1cc(C)nc(/N=C(\N)Nc2ccc(F)c([N+](=O)[O-])c2)n1 | n | 55 | n | n | n | n
COc1cc2c(cc1OC)CN(C(=O)C1CCCN1S(=O)(=O)c1ccc(F)cc1)CC2 (stereo unspecified) | n | n | n | n | 17 | n
Cc1ccc(NC(=O)CCC(=O)Nc2nnc(C3CCCCC3)s2)cc1 | n | n | n | n | 20 | n
O=C1c2ccccc2C(=O)N1Nc1ccccc1 | n | n | n | n | n | n
CC(CCc1ccc(O)cc1)NC(c1ccccc1)c1ccc(Cl)cc1 (stereo unspecified) | n | n | n | n | n | n
COc1cc(OC)c(NC(=O)c2c(-c3ccccc3)noc2C)cc1Cl | n | n | n | 18 | n | n
CC1CCCN(c2nc3ccsc3c(=O)s2)C1 (stereo unspecified) | 28 | n | n | n | n | n
CCOc1ccc(S(=O)(=O)NCCC(=O)NC2CCN(Cc3ccccc3)CC2)cc1 | n | n | n | n | n | n
O=C1Nc2ccc(Cl)cc2C(C#CC2CC2)(C(F)(F)F)O1 (stereo unspecified) | 32 | n | n | n | n | n
CC(C(=O)NC(=O)NC1CCCCC1)N1CCN(C(c2ccccc2)c2ccccc2)CC1 (stereo unspecified) | 37 | n | n | n | n | n
CS(=O)(=O)Nc1ccccc1C(=O)NCc1ccccc1Cl | n | n | n | n | n | n
COc1ccc2c(n1)Sc1nc3ccccc3nc1N2 | n | 54 | 31 | n | n | n
O=C(CC1C(=O)NCCN1Cc1cccc(F)c1)NCCCN1CCCC1=O (stereo unspecified) | n | n | n | n | n | n
CCCCN(C)C(=O)c1cccc(OC2CCN(CC(C)(C)C)CC2)c1 | n | n | n | n | n | n
O=C1C(F)=CC(COC(c2ccccc2)(c2ccccc2)c2ccccc2)OC1n1cc(F)c(=O)[nH]c1=O (stereo unspecified) | 34 | n | n | n | n | n
Cc1cc(C)c(S(=O)(=O)NCC(=O)NCc2ccccn2)c(C)c1 | n | n | n | n | n | n
O=C(O)C1CCCCC1C(=O)NCCCn1ccnc1 (stereo unspecified) | n | n | n | n | n | n
CN1CCN(NC(=O)C23CC4CC(CC(C4)C2)C3)CC1 | n | n | n | n | n | n

High-throughput results (PubChem BioAssay)
